73 sequences from the array DNA melting data of Ke et al. (doi:10.1101/2024.01.08.574731) can be followed below.

A short description of data set [1]: melting temperature; fluorescence melt of hairpins on a sequencing array, two-state fit, raised by 9.35 °C to match UV melts. The conditions noted are these: sodium 0.088 M. Put shortly: (§1)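 Hairpins were imaged by Cy3 fluorescence on a sequenced MiSeq flow cell with annealed Cy3 and quencher oligos, in 50 mM Na-HEPES pH 8.0, 25 mM NaCl, in 2.5 °C steps up to 60 °C. Bootstrapped two-state fits of normalised signals gave melting temperature and folding enthalpy. Four replicates were combined by inverse variance, and fitted temperatures were raised by 9.35 °C to match UV melts.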

Data set [2] in a line: folding enthalpy; higher = less favourable; fluorescence melt of hairpins on a sequencing array, two-state fit. The conditions noted are these: sodium 0.088 M. Put shortly: as §1

Take GTCTCCGAAAGGAAAGAC ((((((....)))..))): in data set [1], the Tm turned out to be 42.4 °C. Further, in data set [2], the folding enthalpy was -23.1 kcal/mol.
The like results for GTCTCCGAAAGGAAGGAC ((((((....)))..))) were, in that order, 36.2 °C and -16.5 kcal/mol.
The like results for GTCTCCGAAAGGACGAC ((((((....))).))) were, in that order, 46.7 °C and -27.5 kcal/mol.
The like results for GTCTCCGCGAAAGCGGAC (((..(((....)))))) were, in that order, 34.2 °C and -6.7 kcal/mol.
For the sequence GTCTCGAAAGAGAC (((((....))))), in data set [1], the Tm was found to be 60.5 °C. In addition, the folding enthalpy in data set [2] is -24.8 kcal/mol.
GTCTCGGGAAACCGGGAC (((.(((....))).))): the Tm in data set [1] was 55.3 °C. Further, in data set [2], the folding enthalpy was -38.4 kcal/mol.
For GTCTCGGGAAACTGGGAC (((.(.(....).).))), the Tm in data set [1] came out at 37.2 °C. Moreover, the folding enthalpy in data set [2] was -29.3 kcal/mol.
The like results for GTCTCTCGAAAGAGCGAC (((.(((....))).))) were, in that order, 46.3 °C and -25.6 kcal/mol.
The like results for GTCTGAGGAAACTCGGAC (((.(((....))).))) were, in that order, 49.4 °C and -36.2 kcal/mol.
The like results for GTCTGATCGAAAGATGAC (((..(((....)))))) were, in that order, 30.1 °C and -19.8 kcal/mol.
Consider GTCTGCCGAAAGGCCGAC (((.(((....))).))), for which the Tm in data set [1] turned out to be 54.1 °C. Besides, the folding enthalpy in data set [2] was -25.6 kcal/mol.
Turning to GTCTGCGAAAGCAGGAC ((((((....))).))), the Tm in data set [1] was 57.8 °C. Also, the folding enthalpy in data set [2] was -11.4 kcal/mol.
The like results for GTCTGCGGAAACGCAGGC (.(((((....))))).) were, in that order, 63.9 °C and -19.6 kcal/mol.
Consider GTCTGCGGAAACGCGGAC (((.(((....))).))), for which the Tm in data set [1] was 63.7 °C. In data set [2], the folding enthalpy was -39.2 kcal/mol.
The like results for GTCTGCGGAAACGTAGAC ((((.((....)).)))) were, in that order, 53.2 °C and -37.8 kcal/mol.
For GTCTGGGAAACCAGAC ((((((....)))))), the Tm in data set [1] is 58.3 °C. Further, the folding enthalpy in data set [2] is -38.3 kcal/mol.
The like results for GTCTGGGCGAAAGCCGAC (((..(((....)))))) were, in that order, 44.4 °C and -14.6 kcal/mol.
The like results for GTCTGGGGAAACCCAGGC (.(((((....))))).) were, in that order, 55.5 °C and -28.1 kcal/mol.
GTCTGGGGAAACTCAGAC (((((.(....).))))): in data set [1], the Tm came out at 49.1 °C. Moreover, in data set [2], the folding enthalpy was -43.7 kcal/mol.
The like results for GTCTGTCGAAAGACCGAC (((.(((....))).))) were, in that order, 47.7 °C and -27.8 kcal/mol.
The like results for GTCTGTCGAAAGACGAC (((.(((....)))))) were, in that order, 51.5 °C and -28.6 kcal/mol.
Turning to GTCTGTGGAAACACAAAC ((.((((....)))).)), the Tm in data set [1] was 28.1 °C. Further, the folding enthalpy in data set [2] was -12.3 kcal/mol.
The like results for GTCTGTGGAAACACAGGC (.(((((....))))).) were, in that order, 53.7 °C and -32.4 kcal/mol.
As for GTCTGTGGAAACACGGAC (((.(((....))).))), in data set [1], the Tm amounted to 53 °C. Further, in data set [2], the folding enthalpy is -34.9 kcal/mol.
On to GTCTGTGGAAACATAGGC (.((.((....)).)).), for which, in data set [1], the Tm was 31.3 °C. Moreover, the folding enthalpy in data set [2] was -16.4 kcal/mol.
As for GTCTTAGAAATAAGAC ((((((....)))))), the Tm in data set [1] was determined as 43.4 °C. For the same sequence, the folding enthalpy in data set [2] was -26.5 kcal/mol.
The like results for GTCTTAGGAAACCAAGAC (((((.(....).))))) were, in that order, 34.4 °C and -30.9 kcal/mol.
The like results for GTCTTCACGAAAGTGGAC (((..(((....)))))) were, in that order, 31.9 °C and -14.2 kcal/mol.
For GTCTTCGAAAGAACGAC ((((((....))).))), the Tm in data set [1] was 37.6 °C. In data set [2], the folding enthalpy is -21.2 kcal/mol.
The like results for GTCTTCGAAAGAATGGAC ((((((....)))..))) were, in that order, 27.2 °C and -14.9 kcal/mol.
The like results for GTCTTGGGAAACCAAGAC (((((((....))))))) were, in that order, 62.1 °C and -46.4 kcal/mol.
The like results for GTCTTGGGAAACTAAGAC (((((.(....).))))) were, in that order, 42.8 °C and -34.9 kcal/mol.
Regarding GTGAAACGAAAGTTCAC (((.(((....)))))), the Tm in data set [1] came out at 47.6 °C. Also, in data set [2], the folding enthalpy was -18.3 kcal/mol.
With GTGAAACGAAAGTTCCAC (((.(((....))).))), the Tm in data set [1] stood at 43.9 °C. Further, the folding enthalpy in data set [2] was -22.8 kcal/mol.
Turning to GTGAAAGGAAACCTTCAC (((((.(....).))))), in data set [1], the Tm was determined as 36.5 °C. Further, the folding enthalpy in data set [2] is -27 kcal/mol.
With GTGAAAGGAAACTCTCAC ((((.((....)).)))), the Tm in data set [1] turned out to be 26.5 °C. In addition, in data set [2], the folding enthalpy was -12.6 kcal/mol.
The like results for GTGAACCCGAAAGGGCAC (((..(((....)))))) were, in that order, 38.9 °C and -15.8 kcal/mol.
The like results for GTGAACCGAAAGGTACAC (((.(((....))).))) were, in that order, 54.3 °C and -35.7 kcal/mol.
The like results for GTGAACGAAAGTTCACAC ((((((....)))..))) were, in that order, 66.6 °C and -10.8 kcal/mol.
Regarding GTGAACGAAAGTTCCCAC ((((((....)))..))), the Tm in data set [1] came to 29.7 °C. Besides, the folding enthalpy in data set [2] is -10.9 kcal/mol.
GTGAACGAAAGTTTTCAC ((((((....)))..))): in data set [1], the Tm worked out at 31.1 °C. For the same sequence, in data set [2], the folding enthalpy was -15.6 kcal/mol.
The like results for GTGAACGGAAACATTCAC (((((.(....).))))) were, in that order, 35.4 °C and -31.7 kcal/mol.
The like results for GTGAACGGAAACGCTCAC ((((.((....)).)))) were, in that order, 47.6 °C and -31.5 kcal/mol.
As to GTGAAGCGAAAGCTCCAC (((.(((....))).))), the Tm in data set [1] came to 50 °C. Moreover, the folding enthalpy in data set [2] was -24 kcal/mol.
The like results for GTGAAGGGAAACCTCCAC (((.(((....))).))) were, in that order, 38.5 °C and -19.9 kcal/mol.
The like results for GTGAAGTCGAAAGACCAC (((..(((....)))))) were, in that order, 38.3 °C and -23.9 kcal/mol.
The like results for GTGAATCGAAAGATGCAC (((.(((....))).))) were, in that order, 50.3 °C and -31.4 kcal/mol.
As for GTGACAGCGAAAGCTCAC (((..(((....)))))), in data set [1], the Tm is 41.4 °C. Also, in data set [2], the folding enthalpy was -21.6 kcal/mol.
The like results for GTGACCCCGAAAGGGCAC (((..(((....)))))) were, in that order, 50.8 °C and -24.9 kcal/mol.
The like results for GTGACCCGAAAGGGCCAC (((.(((....))).))) were, in that order, 59.5 °C and -41 kcal/mol.
As to GTGACCGAAAGGTATCAC ((((((....)))..))), the Tm in data set [1] turned out to be 39.7 °C. Besides, in data set [2], the folding enthalpy was -14.8 kcal/mol.
The like results for GTGACCGAAAGGTCCAC ((((((....))).))) were, in that order, 47.1 °C and -11.3 kcal/mol.
On to GTGACCGAAAGGTTGCAC ((((((....)))..))), for which, in data set [1], the Tm was 42.2 °C. The folding enthalpy in data set [2] was -13.8 kcal/mol.
Consider GTGACCGGAAACGGTCGC (.(((((....))))).), for which, in data set [1], the Tm is 63.5 °C. In addition, in data set [2], the folding enthalpy was -19.9 kcal/mol.
For GTGACTACGAAAGTACAC (((..(((....)))))), the Tm in data set [1] turned out to be 29.3 °C. In addition, the folding enthalpy in data set [2] is -6.75 kcal/mol.
The like results for GTGACTCGAAAGAGACAC (((.(((....))).))) were, in that order, 54.3 °C and -32.1 kcal/mol.
GTGACTGCGAAAGCACAC (((..(((....)))))): in data set [1], the Tm stood at 38.8 °C. The folding enthalpy in data set [2] is -8.82 kcal/mol.
The like results for GTGACTGGAAACGGTCAC (((((.(....).))))) were, in that order, 53.2 °C and -49.6 kcal/mol.
The like results for GTGAGATCGAAAGATCAC (((..(((....)))))) were, in that order, 45.6 °C and -17.6 kcal/mol.
The like results for GTGAGCCCGAAAGGGCAC (((..(((....)))))) were, in that order, 52.5 °C and -11.2 kcal/mol.
GTGAGCGAAAGCTCCCAC ((((((....)))..))): the Tm in data set [1] came out at 36.4 °C. Besides, the folding enthalpy in data set [2] was -8.27 kcal/mol.
The like results for GTGAGCGAAAGCTGACAC ((((((....)))..))) were, in that order, 41.2 °C and -16.6 kcal/mol.
The like results for GTGAGCGAAAGCTGGCAC ((((((....)))..))) were, in that order, 43 °C and -9 kcal/mol.
The like results for GTGAGCGAAAGCTTCCAC ((((((....)))..))) were, in that order, 28.7 °C and -15.2 kcal/mol.
As to GTGAGCGAAAGCTTGCAC ((((((....)))..))), the Tm in data set [1] was 51.4 °C. Moreover, the folding enthalpy in data set [2] was -7.82 kcal/mol.
The like results for GTGAGGCGAAAGCCCAC (((.(((....)))))) were, in that order, 61.8 °C and -18.4 kcal/mol.
As for GTGAGGGAAACCTCAC ((((((....)))))), the Tm in data set [1] was 60.2 °C. Also, the folding enthalpy in data set [2] is -31.7 kcal/mol.
The like results for GTGAGGGGAAACCCTTGC (..((((....))))..) were, in that order, 38.7 °C and -16.4 kcal/mol.
The like results for GTGAGGGGAAACTCTCAC (((((.(....).))))) were, in that order, 49.4 °C and -32 kcal/mol.
Take GTGAGGTCGAAAGACCAC (((..(((....)))))): in data set [1], the Tm was 48.9 °C. The folding enthalpy in data set [2] is -13 kcal/mol.
The like results for GTGAGTACGAAAGTACAC (((..(((....)))))) were, in that order, 42.2 °C and -16.3 kcal/mol.
Consider GTGAGTCGAAAGACCCAC (((.(((....))).))), for which the Tm in data set [1] came out at 49.3 °C. For the same sequence, in data set [2], the folding enthalpy was -29.4 kcal/mol.
For GTGAGTGGAAACACCCAC (((.(((....))).))), in data set [1], the Tm stood at 43.2 °C. Also, the folding enthalpy in data set [2] is -31.4 kcal/mol.
